# Active and inactive are the calls of the source. The calls are words filed in the database; no cut-off is given here.
# Assays:
# [1] = Displacement of [3H]AMPA from AMPA receptor in rat brain membranes; type: cell membranes
# [2] = Displacement of [3H]kainic acid from kainate receptor in rat brain membranes; type: cell membranes
# [3] = target: Metabotropic glutamate receptor 1 (Homo sapiens, UniProt Q13255); assay: Displacement of [3H]Quisqualate from human mGluR1A receptor expressed in BHK cells; type: cell-based
# Sequence of Metabotropic glutamate receptor 1 (Q13255 whole entry): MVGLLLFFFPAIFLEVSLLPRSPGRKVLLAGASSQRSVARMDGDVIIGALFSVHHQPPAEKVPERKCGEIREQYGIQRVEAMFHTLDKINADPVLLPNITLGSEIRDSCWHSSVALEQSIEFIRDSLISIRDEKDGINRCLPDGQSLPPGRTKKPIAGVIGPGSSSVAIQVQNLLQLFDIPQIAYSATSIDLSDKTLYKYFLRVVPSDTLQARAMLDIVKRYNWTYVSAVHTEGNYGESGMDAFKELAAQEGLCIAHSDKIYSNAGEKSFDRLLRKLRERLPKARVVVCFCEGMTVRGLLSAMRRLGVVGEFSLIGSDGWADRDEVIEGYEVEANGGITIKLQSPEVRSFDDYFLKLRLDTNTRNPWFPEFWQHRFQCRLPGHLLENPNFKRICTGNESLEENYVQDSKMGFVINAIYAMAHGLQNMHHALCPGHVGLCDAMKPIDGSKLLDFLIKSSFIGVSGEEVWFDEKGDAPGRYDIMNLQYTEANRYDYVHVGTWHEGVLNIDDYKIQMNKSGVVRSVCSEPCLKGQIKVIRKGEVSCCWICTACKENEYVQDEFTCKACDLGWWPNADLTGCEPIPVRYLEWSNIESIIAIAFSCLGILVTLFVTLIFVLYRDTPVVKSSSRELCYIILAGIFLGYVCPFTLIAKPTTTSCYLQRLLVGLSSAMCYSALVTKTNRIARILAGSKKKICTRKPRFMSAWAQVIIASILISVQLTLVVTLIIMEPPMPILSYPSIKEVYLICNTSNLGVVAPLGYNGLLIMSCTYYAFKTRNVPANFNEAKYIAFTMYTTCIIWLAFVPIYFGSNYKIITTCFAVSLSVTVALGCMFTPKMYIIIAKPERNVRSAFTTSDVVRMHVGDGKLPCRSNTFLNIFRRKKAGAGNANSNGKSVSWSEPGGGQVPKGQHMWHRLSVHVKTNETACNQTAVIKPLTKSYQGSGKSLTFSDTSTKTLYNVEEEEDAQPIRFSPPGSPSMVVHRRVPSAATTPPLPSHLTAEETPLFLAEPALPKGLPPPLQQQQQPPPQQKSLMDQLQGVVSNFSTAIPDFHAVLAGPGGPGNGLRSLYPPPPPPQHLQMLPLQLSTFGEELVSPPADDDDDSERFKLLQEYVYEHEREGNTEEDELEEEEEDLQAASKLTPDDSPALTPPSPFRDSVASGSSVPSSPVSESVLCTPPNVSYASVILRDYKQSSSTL
# [4] = target: Metabotropic glutamate receptor 5 (Homo sapiens, UniProt P41594); assay: Displacement of [3H]Quisqualate from human mGluR5 receptor expressed in BHK cells; type: cell-based
# Sequence of Metabotropic glutamate receptor 5 (P41594 whole entry): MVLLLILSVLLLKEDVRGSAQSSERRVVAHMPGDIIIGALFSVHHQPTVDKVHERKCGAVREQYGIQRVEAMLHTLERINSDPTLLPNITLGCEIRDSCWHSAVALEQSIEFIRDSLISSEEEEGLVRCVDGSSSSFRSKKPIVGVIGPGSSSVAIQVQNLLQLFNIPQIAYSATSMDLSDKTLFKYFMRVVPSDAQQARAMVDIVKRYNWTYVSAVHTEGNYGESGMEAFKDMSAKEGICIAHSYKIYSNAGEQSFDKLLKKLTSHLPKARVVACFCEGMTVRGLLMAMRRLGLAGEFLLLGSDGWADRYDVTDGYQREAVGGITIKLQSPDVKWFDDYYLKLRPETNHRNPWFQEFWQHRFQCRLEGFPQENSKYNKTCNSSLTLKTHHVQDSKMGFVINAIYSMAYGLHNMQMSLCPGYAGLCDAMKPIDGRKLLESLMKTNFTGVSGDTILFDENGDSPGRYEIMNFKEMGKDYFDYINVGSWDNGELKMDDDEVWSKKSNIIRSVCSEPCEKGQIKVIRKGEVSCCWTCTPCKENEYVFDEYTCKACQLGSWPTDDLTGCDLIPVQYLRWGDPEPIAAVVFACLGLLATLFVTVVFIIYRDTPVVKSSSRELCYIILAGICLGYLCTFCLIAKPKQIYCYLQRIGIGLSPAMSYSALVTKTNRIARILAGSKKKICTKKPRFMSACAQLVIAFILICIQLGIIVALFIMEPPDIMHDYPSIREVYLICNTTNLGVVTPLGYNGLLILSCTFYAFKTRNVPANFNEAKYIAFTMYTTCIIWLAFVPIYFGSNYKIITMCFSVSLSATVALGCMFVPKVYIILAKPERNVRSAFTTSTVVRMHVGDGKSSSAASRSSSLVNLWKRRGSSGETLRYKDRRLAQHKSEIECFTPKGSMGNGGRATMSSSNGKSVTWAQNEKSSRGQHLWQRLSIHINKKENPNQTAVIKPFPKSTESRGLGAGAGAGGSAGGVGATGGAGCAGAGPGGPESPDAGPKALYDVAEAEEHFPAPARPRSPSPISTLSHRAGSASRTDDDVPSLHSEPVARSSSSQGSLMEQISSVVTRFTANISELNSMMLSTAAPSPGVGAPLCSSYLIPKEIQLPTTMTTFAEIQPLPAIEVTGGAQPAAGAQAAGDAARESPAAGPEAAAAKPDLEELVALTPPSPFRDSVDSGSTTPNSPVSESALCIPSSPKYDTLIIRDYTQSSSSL
# [5] = target: Metabotropic glutamate receptor 4 (Homo sapiens, UniProt Q14833); assay: Displacement of [3H]L-AP4 from human mGluR4 receptor expressed in BHK cells
# Sequence of Metabotropic glutamate receptor 4 (Q14833 whole entry): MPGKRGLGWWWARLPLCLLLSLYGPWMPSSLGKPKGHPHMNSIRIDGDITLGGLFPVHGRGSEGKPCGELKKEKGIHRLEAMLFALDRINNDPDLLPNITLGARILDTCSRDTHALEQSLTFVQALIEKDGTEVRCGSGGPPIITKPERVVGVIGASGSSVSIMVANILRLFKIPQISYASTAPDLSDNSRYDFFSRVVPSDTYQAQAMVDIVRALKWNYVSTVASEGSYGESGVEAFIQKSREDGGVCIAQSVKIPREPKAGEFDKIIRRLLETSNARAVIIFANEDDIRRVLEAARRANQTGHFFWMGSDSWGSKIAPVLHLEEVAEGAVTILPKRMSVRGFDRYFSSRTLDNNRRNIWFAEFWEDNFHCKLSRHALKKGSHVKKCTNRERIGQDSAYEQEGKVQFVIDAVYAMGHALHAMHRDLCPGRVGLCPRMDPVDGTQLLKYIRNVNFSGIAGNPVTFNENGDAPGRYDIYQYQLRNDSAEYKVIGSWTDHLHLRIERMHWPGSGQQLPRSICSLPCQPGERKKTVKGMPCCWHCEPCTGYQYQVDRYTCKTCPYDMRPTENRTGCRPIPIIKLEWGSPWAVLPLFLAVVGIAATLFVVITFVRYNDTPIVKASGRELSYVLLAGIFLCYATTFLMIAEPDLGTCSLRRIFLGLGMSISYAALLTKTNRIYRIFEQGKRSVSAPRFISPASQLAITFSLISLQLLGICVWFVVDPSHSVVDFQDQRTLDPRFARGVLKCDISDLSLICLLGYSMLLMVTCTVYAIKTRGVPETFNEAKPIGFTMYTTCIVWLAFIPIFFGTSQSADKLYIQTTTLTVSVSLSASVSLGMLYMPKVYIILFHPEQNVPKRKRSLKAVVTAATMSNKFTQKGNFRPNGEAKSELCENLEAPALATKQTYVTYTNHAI
# [6] = target: Metabotropic glutamate receptor 2 (Homo sapiens, UniProt Q14416); assay: Displacement of [3H]LY341495 from human mGluR2 receptor expressed in BHK cells
# Sequence of Metabotropic glutamate receptor 2 (Q14416 whole entry): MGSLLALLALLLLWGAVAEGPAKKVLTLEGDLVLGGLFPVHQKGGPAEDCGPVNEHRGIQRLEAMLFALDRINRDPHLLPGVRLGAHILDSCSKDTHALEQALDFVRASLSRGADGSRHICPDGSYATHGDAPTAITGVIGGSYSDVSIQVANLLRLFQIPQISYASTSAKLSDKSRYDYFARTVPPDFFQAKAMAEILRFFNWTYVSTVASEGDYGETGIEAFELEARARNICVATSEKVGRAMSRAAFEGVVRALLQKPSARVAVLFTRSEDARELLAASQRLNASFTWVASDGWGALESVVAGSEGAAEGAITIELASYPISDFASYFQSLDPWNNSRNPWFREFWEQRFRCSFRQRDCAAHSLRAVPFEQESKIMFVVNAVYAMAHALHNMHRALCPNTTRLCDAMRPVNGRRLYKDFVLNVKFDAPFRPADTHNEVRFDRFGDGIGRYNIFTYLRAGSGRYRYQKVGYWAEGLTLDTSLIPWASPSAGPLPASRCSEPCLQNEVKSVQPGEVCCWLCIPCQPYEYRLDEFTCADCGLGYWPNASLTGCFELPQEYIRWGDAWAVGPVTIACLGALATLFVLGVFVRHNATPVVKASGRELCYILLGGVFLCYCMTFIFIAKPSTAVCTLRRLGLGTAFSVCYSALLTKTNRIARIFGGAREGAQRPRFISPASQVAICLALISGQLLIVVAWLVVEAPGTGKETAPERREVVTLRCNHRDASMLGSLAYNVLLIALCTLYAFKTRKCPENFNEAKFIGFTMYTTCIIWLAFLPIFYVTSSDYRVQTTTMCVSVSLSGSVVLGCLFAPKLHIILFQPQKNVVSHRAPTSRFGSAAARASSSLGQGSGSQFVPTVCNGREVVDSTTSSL
# [7] = target: T1, Glutamate NMDA receptor (Rattus norvegicus) (UniProt P35439+Q00959+Q00960+Q00961+Q62645+Q8VHN2+Q9R1M7); assay: Antagonist activity at NMDA receptor in rat cortical membranes assessed as inhibition of [3H]MK801 binding in presence of glutamate and glycine; type: cell membranes
# Rattus norvegicus = species: Rattus norvegicus; assay: Agonist activity at NMDA receptor in rat cortical membranes up to 1 mM by [3H]MK801 binding assay; type: cell membranes
# How it was run: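 [3H]MK801 binding to rat cortical membranes; agonist action read as potentiation of [3H]MK801 binding relative to basal, with glutamate/glycine as reference stimulants of binding.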
# [8] = target: T1, Glutamate NMDA receptor (Rattus norvegicus); details: Brain, Brain membranes
Ki [1] [µM],Ki [2] [µM],Ki [3] [µM],Ki [4] [µM],Ki (Glutamate NMDA receptor) [µM],Ki [5] [µM],Ki [6] [µM],Activity [7],Activity (Rattus norvegicus),logKi [8],Structure (SMILES)
,,,,,,,103 nM,,,O=C(O)[C@H]1CN(CCCP(=O)(O)O)CCN1
> 300,> 300,210,336,29,> 1000,> 1000,inactive,inactive,1.46,N[C@H](CC12CC(C(=O)O)(C1)C2)C(=O)O
> 300,> 300,> 1000,> 300,> 300,> 1000,> 1000,inactive,inactive,2.48,N[C@@H](CC12CC(C(=O)O)(C1)C2)C(=O)O

Structure (SMILES),Ki [1] [µM],Ki [2] [µM],Ki [3] [µM],Ki [4] [µM],Ki (Glutamate NMDA receptor) [µM],Ki [5] [µM],Ki [6] [µM],Activity [7],Activity (Rattus norvegicus),logKi [8]
N[C@@H](CCP(=O)(O)O)C(=O)O,> 1000,> 1000,> 1000,> 1000,> 300,0.16,> 1000,,,
